According to ChEMBL document CHEMBL3632558, “Synthesis, antimycobacterial and antibacterial activity of l-[(1R,2S)-2-fluorocyclopropyl]naphthyridone derivatives containing an oxime-functionalized pyrrolidine moiety” (2015):
In brackets after ≈: the same amount, converted by molar mass.

Legend:
Type in all cases: functional
Enterococcus faecalis [1] = assay: Antibacterial activity against Enterococcus faecalis 14-2 after 18 to 24 hrs
How it was run: (§1)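 MIC by standard NCCLS reference procedure (M100-S11); lowest concentration of compound inhibiting visible bacterial growth after incubation at 35 °C for 18–24 h, read as complete inhibition of growth. Ciprofloxacin, levofloxacin and moxifloxacin run alongside as reference agents.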

Enterococcus faecium [2] = assay: Antibacterial activity against Enterococcus faecium 14-1 after 18 to 24 hrs; how it was run: as §1
Enterococcus faecium [3] = assay: Antibacterial activity against Enterococcus faecium 14-2 after 18 to 24 hrs; how it was run: as §1
Enterococcus faecium [4] = assay: Antibacterial activity against Enterococcus faecium 14-5 after 18 to 24 hrs; how it was run: as §1
Enterococcus faecium [5] = assay: Antibacterial activity against Enterococcus faecium 14-6 after 18 to 24 hrs; how it was run: as §1
[6] = test system: Mycobacterium tuberculosis; assay: Antimycobacterial activity against Mycobacterium tuberculosis H37Rv ATCC 27294 by alamar blue assay
How it was run: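 Microplate Alamar Blue Assay; MIC is the lowest concentration giving ≥90% reduction in fluorescence relative to the mean of replicate bacterium-only controls. MDR strain 6133 is resistant to isoniazid and rifampicin.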

Escherichia coli [7] = assay: Antibacterial activity against Escherichia coli ATCC 25922 after 18 to 24 hrs; how it was run: as §1
Escherichia coli [8] = assay: Antibacterial activity against ESBL-positive Escherichia coli 14-1 after 18 to 24 hrs; how it was run: as §1
Escherichia coli [9] = assay: Antibacterial activity against ESBL-positive Escherichia coli 14-2 after 18 to 24 hrs; how it was run: as §1
Escherichia coli [10] = assay: Antibacterial activity against Escherichia coli 14-1 after 18 to 24 hrs; how it was run: as §1
Escherichia coli [11] = assay: Antibacterial activity against Escherichia coli 14-2 after 18 to 24 hrs; how it was run: as §1
Klebsiella pneumoniae [12] = assay: Antibacterial activity against ESBL-positive Klebsiella pneumoniae 14-17 after 18 to 24 hrs; how it was run: as §1
Klebsiella pneumoniae [13] = assay: Antibacterial activity against ESBL-positive Klebsiella pneumoniae 14-18 after 18 to 24 hrs; how it was run: as §1
Klebsiella pneumoniae [14] = assay: Antibacterial activity against ESBL-positive Klebsiella pneumoniae 14-19 after 18 to 24 hrs; how it was run: as §1
Klebsiella pneumoniae [15] = assay: Antibacterial activity against Klebsiella pneumoniae 14-1 after 18 to 24 hrs; how it was run: as §1
Klebsiella pneumoniae [16] = assay: Antibacterial activity against Klebsiella pneumoniae 14-2 after 18 to 24 hrs; how it was run: as §1
Klebsiella pneumoniae [17] = assay: Antibacterial activity against Klebsiella pneumoniae 14-3 after 18 to 24 hrs; how it was run: as §1
Klebsiella pneumoniae [18] = assay: Antibacterial activity against Klebsiella pneumoniae 14-4 after 18 to 24 hrs; how it was run: as §1
Pseudomonas aeruginosa [19] = assay: Antibacterial activity against Pseudomonas aeruginosa ATCC 27853 after 18 to 24 hrs; how it was run: as §1
Pseudomonas aeruginosa [20] = assay: Antibacterial activity against Pseudomonas aeruginosa 14-9 after 18 to 24 hrs; how it was run: as §1
Pseudomonas aeruginosa [21] = assay: Antibacterial activity against Pseudomonas aeruginosa 14-14 after 18 to 24 hrs; how it was run: as §1
Pseudomonas aeruginosa [22] = assay: Antibacterial activity against Pseudomonas aeruginosa 14-15 after 18 to 24 hrs; how it was run: as §1
Pseudomonas aeruginosa [23] = assay: Antibacterial activity against Pseudomonas aeruginosa 14-16 after 18 to 24 hrs; how it was run: as §1
Pseudomonas aeruginosa [24] = assay: Antibacterial activity against Pseudomonas aeruginosa 14-19 after 18 to 24 hrs; how it was run: as §1
Staphylococcus aureus [25] = assay: Antibacterial activity against Staphylococcus aureus CMCC 26003 after 18 to 24 hrs; how it was run: as §1
Staphylococcus aureus [26] = assay: Antibacterial activity against methicillin-sensitive Staphylococcus aureus 14-1 after 18 to 24 hrs; how it was run: as §1
Staphylococcus aureus [27] = assay: Antibacterial activity against methicillin-sensitive Staphylococcus aureus 14-2 after 18 to 24 hrs; how it was run: as §1
Staphylococcus aureus [28] = assay: Antibacterial activity against methicillin-sensitive Staphylococcus aureus 14-3 after 18 to 24 hrs; how it was run: as §1
Staphylococcus aureus [29] = assay: Antibacterial activity against methicillin-sensitive Staphylococcus aureus 14-4 after 18 to 24 hrs; how it was run: as §1
Staphylococcus aureus [30] = assay: Antibacterial activity against methicillin-resistant Staphylococcus aureus 14-4 after 18 to 24 hrs
Staphylococcus aureus [31] = assay: Antibacterial activity against methicillin-resistant Staphylococcus aureus 14-5 after 18 to 24 hrs
[32] = test system: Staphylococcus epidermidis; assay: Antibacterial activity against methicillin-sensitive Staphylococcus epidermidis 14-2 after 18 to 24 hrs; how it was run: as §1
[33] = test system: Staphylococcus epidermidis; assay: Antibacterial activity against methicillin-resistant Staphylococcus epidermidis 14-21 after 18 to 24 hrs
[34] = test system: Staphylococcus epidermidis; assay: Antibacterial activity against methicillin-resistant Staphylococcus epidermidis 14-22 after 18 to 24 hrs
[35] = test system: Staphylococcus epidermidis; assay: Antibacterial activity against methicillin-resistant Staphylococcus epidermidis 14-37 after 18 to 24 hrs
[36] = test system: Staphylococcus epidermidis; assay: Antibacterial activity against methicillin-resistant Staphylococcus epidermidis 14-39 after 18 to 24 hrs
Streptococcus pneumoniae = assay: Antibacterial activity against Streptococcus pneumoniae ATCC 19615 after 18 to 24 hrs; how it was run: as §1
Enterococcus faecalis [37] = assay: Antibacterial activity against Enterococcus faecalis 14-1 after 18 to 24 hrs; how it was run: as §1

| Structure (SMILES) | MIC (Enterococcus faecalis [1]) [µg/mL] | MIC (Enterococcus faecium [2]) [µg/mL] | MIC (Enterococcus faecium [3]) [µg/mL] | MIC (Enterococcus faecium [4]) [µg/mL] | MIC (Enterococcus faecium [5]) [µg/mL] | MIC90 [6] [µg/mL] | MIC (Escherichia coli [7]) [µg/mL] | MIC (Escherichia coli [8]) [µg/mL] | MIC (Escherichia coli [9]) [µg/mL] | MIC (Escherichia coli [10]) [µg/mL] | MIC (Escherichia coli [11]) [µg/mL] | MIC (Klebsiella pneumoniae [12]) [µg/mL] | MIC (Klebsiella pneumoniae [13]) [µg/mL] | MIC (Klebsiella pneumoniae [14]) [µg/mL] | MIC (Klebsiella pneumoniae [15]) [µg/mL] | MIC (Klebsiella pneumoniae [16]) [µg/mL] | MIC (Klebsiella pneumoniae [17]) [µg/mL] | MIC (Klebsiella pneumoniae [18]) [µg/mL] | MIC (Pseudomonas aeruginosa [19]) [µg/mL] | MIC (Pseudomonas aeruginosa [20]) [µg/mL] | also measured |
| --- | --- | --- | --- | --- | --- | --- | --- | --- | --- | --- | --- | --- | --- | --- | --- | --- | --- | --- | --- | --- | --- |
| CCO/N=C1\CN(c2nc3c(cc2F)c(=O)c(C(=O)O)cn3[C@@H]2C[C@@H]2F)CC1(C)N (stereo partly specified) | 2 (≈ 4.75 µM) | > 128 | > 128 | > 128 | > 128 | 0.42 (≈ 0.997 µM) | 1 (≈ 2.37 µM) | 32 (≈ 75.9 µM) | > 128 | > 128 | > 128 | 32 (≈ 75.9 µM) | 32 (≈ 75.9 µM) | 128 (≈ 304 µM) | 128 (≈ 304 µM) | > 128 | 128 (≈ 304 µM) | > 128 | 16 (≈ 38 µM) | 16 (≈ 38 µM) | MIC (Pseudomonas aeruginosa [21]): 32 µg/mL (≈ 75.9 µM); MIC (Pseudomonas aeruginosa [22]): 32 µg/mL (≈ 75.9 µM); MIC (Pseudomonas aeruginosa [23]): 32 µg/mL (≈ 75.9 µM); MIC (Pseudomonas aeruginosa [24]): 64 µg/mL (≈ 152 µM); MIC (Staphylococcus aureus [25]): 0.25 µg/mL (≈ 0.593 µM); MIC (Staphylococcus aureus [26]): 64 µg/mL (≈ 152 µM); MIC (Staphylococcus aureus [27]): 0.25 µg/mL (≈ 0.593 µM); MIC (Staphylococcus aureus [28]): 0.5 µg/mL (≈ 1.19 µM); MIC (Staphylococcus aureus [29]): 1 µg/mL (≈ 2.37 µM); MIC (Staphylococcus aureus [30]): 64 µg/mL (≈ 152 µM); MIC (Staphylococcus aureus [31]): 128 µg/mL (≈ 304 µM); MIC [32]: > 128 µg/mL; MIC [33]: 64 µg/mL (≈ 152 µM); MIC [34]: 32 µg/mL (≈ 75.9 µM); MIC [35]: 32 µg/mL (≈ 75.9 µM); MIC [36]: 128 µg/mL (≈ 304 µM); MIC (Streptococcus pneumoniae): 0.25 µg/mL (≈ 0.593 µM); MIC (Enterococcus faecalis [37]): 128 µg/mL (≈ 304 µM) |
| CC1(N)CN(c2nc3c(cc2F)c(=O)c(C(=O)O)cn3[C@@H]2C[C@@H]2F)C/C1=N\OCc1ccccc1 (stereo partly specified) | 2 (≈ 4.14 µM) | > 128 | > 128 | > 128 | > 128 | 0.923 (≈ 1.91 µM) | 2 (≈ 4.14 µM) | 64 (≈ 132 µM) | > 128 | > 128 | > 128 | 128 (≈ 265 µM) | 128 (≈ 265 µM) | > 128 | > 128 | > 128 | > 128 | > 128 | 32 (≈ 66.2 µM) | 64 (≈ 132 µM) | MIC (Pseudomonas aeruginosa [21]): 64 µg/mL (≈ 132 µM); MIC (Pseudomonas aeruginosa [22]): 64 µg/mL (≈ 132 µM); MIC (Pseudomonas aeruginosa [23]): 64 µg/mL (≈ 132 µM); MIC (Pseudomonas aeruginosa [24]): 64 µg/mL (≈ 132 µM); MIC (Staphylococcus aureus [25]): 0.03 µg/mL (≈ 0.0621 µM); MIC (Staphylococcus aureus [26]): 16 µg/mL (≈ 33.1 µM); MIC (Staphylococcus aureus [27]): 0.03 µg/mL (≈ 0.0621 µM); MIC (Staphylococcus aureus [28]): 0.5 µg/mL (≈ 1.03 µM); MIC (Staphylococcus aureus [29]): 1 µg/mL (≈ 2.07 µM); MIC (Staphylococcus aureus [30]): 32 µg/mL (≈ 66.2 µM); MIC (Staphylococcus aureus [31]): 64 µg/mL (≈ 132 µM); MIC [32]: > 128 µg/mL; MIC [33]: 64 µg/mL (≈ 132 µM); MIC [34]: 32 µg/mL (≈ 66.2 µM); MIC [35]: 128 µg/mL (≈ 265 µM); MIC [36]: 64 µg/mL (≈ 132 µM); MIC (Streptococcus pneumoniae): 0.5 µg/mL (≈ 1.03 µM); MIC (Enterococcus faecalis [37]): 128 µg/mL (≈ 265 µM) |
